Diaphorase inh: diaphorase inhibitors and chemical oxidizers, primary screen, counter-screen for diaphorase-coupled primary assays, biochemical, uHTS, resorufin fluorescence; diaphorase resazurin-to-resorufin fluorescence, NADH, 16 min; bacterial (C. kluyveri) enzyme, not human; inhibition, % at 20 µM; hit rate 0.69% among 190,000;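 active = primary screen inhibition at 20 µM above a set limit, cut at about 50% in these data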;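 note: plate controls were DMSO with full reaction for no effect and wells lacking NADH for full effect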
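Test system: Clostridium kluyveri diaphorase enzyme / Quantity: diaphorase at 0.14 U/mL in enzyme working solution / Incubation: 16-min room-temperature incubation before reading / Benchmarks: NADH-free wells as positive control, DMSO-only neutral wells / Signal: resorufin fluorescence 544/590 nm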
HKDC1 inh: HKDC1 hexokinase inhibitors, primary screen, biochemical, fluorescence, uHTS | Q2TB90 | recombinant HKDC1, G6PDH/diaphorase resazurin coupled fluorescence | inhibition, % at 20 µM | hit rate 0.16% among 340,000;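 active = inhibition above about 35% when tested at 20 µM, limit read from the data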;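 note: plate controls were DMSO wells with enzyme for no effect and DMSO wells lacking enzyme for full effect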
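Assay system: in-house recombinant HK5 (HKDC1) enzyme. Input: HKDC1 at 5 µg/mL. Medium: Tris pH 8.0 buffer with MgCl2, Tween-20, BSA, BME. Dosing: single 20 µM dose. Schedule: 90 min reaction incubation at room temperature, dark. Signal: resazurin-to-resorufin fluorescence via G6PDH and diaphorase coupling, 525/613 nm. Controls: DMSO-enzyme wells negative, buffer-substituted wells positive.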
G6PDH counter: L. mesenteroides G6PDH inhibitors, counter-screen for G6PDH-coupled screening assays, biochemical, Leuconostoc mesenteroides enzyme; hit rate 0.12% among 200,000; Purified L. mesenteroides G6PDH, diaphorase/resazurin coupled fluorescence, 45 min; glucose-6-phosphate dehydrogenase [Leuconostoc mesenteroides]; inhibition, % at 5 µM; in the data active = inhibition above about 50%
PfG6PD inh: PfG6PD enzyme inhibitors, primary screen, biochemical, fluorescence intensity, uHTS; inhibition, % at 20 µM; hit rate 0.78% among 350,000; AID 504690, 2011; PfGluPho enzyme, NADPH resazurin-diaphorase fluorescence;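 active = inhibition reaching at least a set limit at 20 µM in the primary screen, cut at about 59% in these data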;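 note: 0% = DMSO wells with substrate and 100% = DMSO wells lacking glucose-6-phosphate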
HKDC1 act conf: HKDC1 hexokinase activators, confirmation, biochemical, single concentration; shares compounds with HKDC1 inh; recombinant HKDC1, G6PDH/diaphorase resazurin fluorescence; hits give low values; inhibition, % at 20 µM; hit rate 14% among 740; AID 504708, 2011;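 active = inhibition at or below a set negative limit, negative inhibition meaning the enzyme was activated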
An asterisk follows results filed as active; . = no result given. Compounds with a hit are over-represented: about 1.2% of the library has one in this group of screens.

SMILES	Diaphorase inh	HKDC1 inh	G6PDH counter	PfG6PD inh	HKDC1 act conf
O=C(O)c1cc(O)c2c(c1)C(=O)c1cccc(O)c1C2=O	32.4	40.2*	37.5	-29.6	-2.0
O=C(NC1CC1)C(=O)c1c[nH]c2ccccc12	.	-3.0	.	3.1	.
COc1ccc(C(CC(=O)c2ccc(C)cc2)Sc2ccccc2N)cc1 (centres undefined)	.	.	.	30.4	.
Cc1cc(NC(=O)CN2C(=O)NC3(CCCCCC3)C2=O)ccc1Br	.	-0.4	.	-4.6	.
CC(=O)c1ccc2c(c1)C1C=CCC1C(C(=O)O)N2 (centres undefined)	77.1*	34.3	6.8	27.8	36.1
Cc1cc2cc(CCNC(=O)c3cccc([N+](=O)[O-])c3)c(=O)[nH]c2cc1C	36.3	40.1*	-2.2	8.9	16.1
CCCCN1C(=O)C(C#N)CC2=C1CC(C)(C)CC2=O (centres undefined)	.	-8.3	.	-176.7	.
COc1ccc(NC(=O)CSc2ccc(-c3ccco3)nn2)cc1OC	.	42.8*	.	43.8	44.0
Oc1ccc(O)c(Cc2nc3ccccc3s2)c1	-3.8	45.4*	-2.3	17.1	36.8
COc1ccccc1N(C)S(=O)(=O)c1ccc(Cl)c(C(=O)NCC2(N(C)C)CCCCC2)c1	.	41.5*	.	-6.1	-28.4
O=C(OCC(=O)N1CCc2ccccc21)[C@@H]1CC(O)CN1S(=O)(=O)c1ccccc1[N+](=O)[O-] (some centres undefined)	.	-6.3	.	-2.8	.
NC(=O)[C@H]1CC2(CC(c3cccc(NC(=O)[C@H]4CCC(=O)N4)c3)=NO2)CN1C(=O)c1ccccc1 (some centres undefined)	.	38.8*	.	20.1	28.2
CCCc1nc2oc3c(NCCOCCO)ncnc3c2c2c1COC(C)(C)C2	35.1	38.8*	-0.3	43.8	41.7
CC(C)c1nc2oc3c(=O)[nH]cnc3c2c2c1COC(C)(C)C2	.	35.5*	.	31.9	48.4
CC(=O)Nc1ccc(NC(=O)CSc2nnc(-c3cccnc3)o2)cc1	.	-0.7	.	2.6	.
c1ccn2cc(-c3ccc4c(c3)OCCO4)nc2c1	6.0	5.2	4.3	26.7	.
CCCCN(CCCC)C(=S)N/N=C/c1c(C)[nH]n(-c2ccccc2)c1=O	11.8	-40.6	-0.6	3.8	-65.0*
O=C(NNC(=O)c1ccccc1F)c1cccc(S(=O)(=O)N2CCc3ccccc32)c1	.	2.1	.	-19.9	.
Cc1ccc2oc(C(=O)N3CCC(N4CCSCC4)CC3)c(C)c2c1	.	35.5*	.	1.5	-12.7
CC1(C)Cc2c(C#N)c(NCc3ccco3)nc(-c3ccco3)c2CO1	20.4	-3.3	2.1	12.7	.
CCC(=O)NC(c1ccc(OC)c(OC)c1)c1cc(Cl)c2cccnc2c1O (centres undefined)	24.7	-19.2	14.4	3.3	.
Cc1cc(=O)c2c(N(C)C)cccc2[nH]1	.	.	.	27.1	.
O=S(OCCN1CCCC1)C(c1ccccc1)c1ccccc1 (centres undefined)	.	-8.8	.	4.0	.
COc1ccc(-c2oc(NC(=O)CCl)c(C#N)c2-c2ccc(OC)cc2)cc1	20.9	46.1*	2.3	-30.4	20.9
CCCOc1ccc(/C=C/C(=O)N2CCN(C(=O)c3ccco3)CC2)cc1OC	.	.	.	2.0	.
SMILES	Diaphorase inh	HKDC1 inh	G6PDH counter	PfG6PD inh	HKDC1 act conf
NC(=S)N=Nc1c(O)[nH]c2ccc(F)cc12	14.0	8.5	6.0	-9.7	.
CCN1C[C@@H]2[C@@H]3C(=O)N(Cc4ccccc4)C(=O)[C@@H]3[C@](CC)(C1=O)N2C(=O)c1ccc(F)cc1	.	-1.1	.	1.0	.
C/C(=N\NC(=O)c1nnn(-c2nonc2N)c1CN(C)c1ccccc1)c1cccnc1	.	2.1	.	39.9	.
CCOC(=O)c1cc(C)n(-c2ccccc2)c1C	.	-1.4	.	-8.8	.
COc1cccc(OC)c1C(=O)NC(=O)Oc1c(F)cccc1F	.	-7.7	.	-12.7	.
CCCCC[C@H](O)/C=C/[C@@H]1[C@@H](C/C=C\CCCC(=O)OC)[C@@H](O)C[C@H]1O	9.9	77.4*	-3.3	11.8	61.0
O=C(NN1CCOCC1)c1ccc(Cl)c([N+](=O)[O-])c1	.	36.5*	.	5.3	-33.6
O=C(Cc1ccc(F)cc1)Nc1ccc2[nH]ncc2c1	.	-5.8	.	11.3	.
CC(C)(C)Cc1c(-c2ccc(F)cc2)nc2ccc(Br)cn12	.	.	.	29.1	.
O=c1cc(O)sc2ccccc12	13.1	42.9*	5.4	-4.2	-16.1
O=C1c2ccccc2C(Nc2cccnc2)N1Cc1ccc2c(c1)OCO2 (centres undefined)	9.4	-2.5	-10.5	-3.9	.
Cc1ccc(NC(=S)Nc2cccc3cnccc23)cc1	49.2	8.3	32.5	56.8	.
O=c1c2ccccc2nc(/C=C/c2cccnc2)n1CCc1ccccc1	.	33.8	.	21.0	38.8
COc1ccc(OC)c(NC2c3ncccc3C(=O)N2Cc2ccco2)c1 (centres undefined)	25.4	-1.7	7.4	0.3	.
Oc1ccc(O)c(Cc2nc3ccccc3[nH]2)c1	11.5	54.3*	5.4	31.7	56.0
COc1ccc(C2=CC3=C(Br)C(=O)C(C)(OC(=O)c4ccco4)C(=O)C3=CO2)cc1 (centres undefined)	.	41.6*	.	9.6	-6.8
CCCn1c(C)nc2c(c1=O)c1nc3ccccc3nc1n2CCC1=CCCCC1	19.5	10.1	10.5	15.6	.
COc1ccc2ccccc2c1/C=N/NC(=O)CC1(C)OCCCO1	2.6	6.7	22.0	16.1	.
CN(C)c1ccc(C=c2c3ccccc3n3c2cc(-c2ccccc2)[n+]3C)cc1	.	37.0*	.	49.1	23.2
CCOC(=O)N1CCN(CC(=O)Nc2nnc(C(F)(F)F)s2)CC1	.	3.9	.	-15.2	.
O=C(COc1ccccc1/C=C\c1[nH]c(=O)[nH]c(=O)c1[N+](=O)[O-])Nc1ccccc1	20.0	39.6*	2.9	-12.7	8.6
COc1ccccc1-c1cccc([C@@H]2C[C@H]3[C@H](CON3C)CN2C(=O)CCc2ccccc2)c1	.	-6.0	.	11.2	.
NC(=NCc1ccc2c(c1)OCO2)NC(=O)c1ccccc1	10.3	29.4	4.8	32.1	16.7
Cc1cc(C)n2nc(SCc3nnc(SCc4ccccc4Cl)s3)nc2n1	58.1*	40.8*	-10.4	19.1	43.0
Cc1ccccc1C(=O)Nc1ccc2c(C#N)c3nc4ccccc4nc3n2c1	72.1*	37.1*	32.8	18.5	6.7

Screening data from PubChem BioAssay.
